Data reported in ChEMBL document CHEMBL4825703, “Investigation of 3-sulfamoyl coumarins against cancer-related IX and XII isoforms of human carbonic anhydrase as well as cancer cells leads to the discovery of 2-oxo-2H-benzo[h]chromene-3-sulfonamide - A new caspase-activating proapoptotic agent” (Eur J Med Chem, 2021).
Active and inactive are the calls of the source. No cut-off for these calls is given here.

What was measured:
Carbonic anhydrase 9 = Carbonic anhydrase 9 (Homo sapiens, UniProt Q16790); experiment: Inhibition of human carbonic anhydrase 9 assessed as inhibition constant incubated for 15 mins prior to testing by phenol red based stopped-flow CO2 hydration assay
U-87 MG [1] = experiment: Antiproliferative activity against human U-87 MG cells assessed as cell growth inhibition at 30 to 100 uM measured after 24 hrs under CoCl2-induced hypoxic condition by MTT assay; type: functional, cell-based; settings: U-87MG ATCC, dose 30-100 µM
A-431 [2] = experiment: Induction of apoptosis in human A-431 cells assessed as dead cells at 15 uM incubated for 24 hrs by annexin-V/FITC and propidium iodide based staining based flow cytometry (Rvb= 0.14 %); type: functional
A-431 [3] = experiment: Induction of apoptosis in human A-431 cells assessed as late apoptotic cells at 15 uM incubated for 24 hrs by annexin-V/FITC and propidium iodide based staining based flow cytometry (Rvb= 3.06 %); type: functional
A-431 [4] = experiment: Induction of apoptosis in human A-431 cells assessed as late apoptotic cells at 10 uM incubated for 24 hrs by annexin-V/FITC and propidium iodide based staining based flow cytometry (Rvb= 3.06 %); type: functional
A-431 [5] = experiment: Induction of apoptosis in human A-431 cells assessed as late apoptotic cells at 5 uM incubated for 24 hrs by annexin-V/FITC and propidium iodide based staining based flow cytometry (Rvb= 3.06 %); type: functional
[6] = Antiproliferative activity against human WI-26 AV4 cells assessed as reduction in cell viability measured after 48 hrs by MTT assay; settings: WI-26 AV4, 48 h
A-431 [7] = experiment: Antiproliferative activity against human A-431 cells assessed as cell survival rate at 100 uM measured after 24 hrs under CoCl2-induced hypoxic condition by MTT assay relative to control; type: functional; settings: read-out: Survival
Procedure, shortened: (§1)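 MTT end-point assay. MTT (5 mg/mL in PBS) added for 4 h, formazan dissolved in DMSO, absorbance read at 560 nm. Viability given as % of untreated control (100%); mean ± SEM of three experiments.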

A-431 [8] = experiment: Induction of apoptosis in human A-431 cells assessed as early apoptotic cells at 10 uM incubated for 24 hrs by annexin-V/FITC and propidium iodide based staining based flow cytometry (Rvb= 6.10 %); type: functional
A-431 [9] = experiment: Antiproliferative activity against human A-431 cells assessed as cell survival rate at 300 uM measured after 24 hrs under CoCl2-induced hypoxic condition by MTT assay relative to control; type: functional; settings: read-out: Survival; procedure, shortened: as §1
A-431 [10] = experiment: Induction of apoptosis in human A-431 cells assessed as dead cells at 25 uM incubated for 24 hrs by annexin-V/FITC and propidium iodide based staining based flow cytometry (Rvb= 0.14 %); type: functional
[11] = Antiproliferative activity against human WI-26 AV4 cells assessed as reduction in cell viability measured after 24 hrs by MTT assay; settings: WI-26 AV4, 24 h
A-431 [12] = experiment: Antiproliferative activity against human A-431 cells assessed as reduction in cell viability measured after 72 hrs by MTT assay; settings: A-431, 72 h
[13] = Antiproliferative activity against human WI-26 AV4 cells assessed as reduction in cell viability measured after 72 hrs by MTT assay; settings: WI26VA4, 72 h
A-431 [14] = experiment: Induction of apoptosis in human A-431 cells assessed as late apoptotic cells at 20 uM incubated for 24 hrs by annexin-V/FITC and propidium iodide based staining based flow cytometry (Rvb= 3.06 %); type: functional
A-431 [15] = experiment: Induction of apoptosis in human A-431 cells assessed as early apoptotic cells at 25 uM incubated for 24 hrs by annexin-V/FITC and propidium iodide based staining based flow cytometry (Rvb= 6.10 %); type: functional
A-431 [16] = experiment: Induction of apoptosis in human A-431 cells assessed as dead cells at 5 uM incubated for 24 hrs by annexin-V/FITC and propidium iodide based staining based flow cytometry (Rvb= 0.14 %); type: functional
A-431 [17] = experiment: Induction of apoptosis in human A-431 cells assessed as activation of caspase 3/7 measured after 24 hrs by CellEvent caspase 3/7 green detection reagent based assay; type: functional, cell-based
Procedure, shortened: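 Subconfluent cells in 6-well plates exposed to compound (5–25) for 24 h at 37 °C, 5% CO₂. Cells washed in PBS and resuspended at 1 × 10^6/mL. CellEvent caspase-3/7 green reagent added at 4 final, incubated 30 min at 37 °C, then analysed by flow cytometry within 20 min.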

A-431 [18] = experiment: Induction of apoptosis in human A-431 cells assessed as dead cells at 10 uM incubated for 24 hrs by annexin-V/FITC and propidium iodide based staining based flow cytometry (Rvb= 0.14 %); type: functional
A-431 [19] = experiment: Induction of apoptosis in human A-431 cells assessed as viable cells at 10 uM incubated for 24 hrs by annexin-V/FITC and propidium iodide based staining based flow cytometry (Rvb= 90.70 %); type: functional; settings: read-out: Activity
Carbonic anhydrase 2 = Carbonic anhydrase 2 (Homo sapiens, UniProt P00918); experiment: Inhibition of human carbonic anhydrase 2 assessed as inhibition constant incubated for 15 mins prior to testing by phenol red based stopped-flow CO2 hydration assay
A-431 [20] = experiment: Induction of apoptosis in human A-431 cells assessed as viable cells at 15 uM incubated for 24 hrs by annexin-V/FITC and propidium iodide based staining based flow cytometry (Rvb= 90.70 %); type: functional; settings: read-out: Activity
A-431 [21] = experiment: Induction of apoptosis in human A-431 cells assessed as early apoptotic cells at 20 uM incubated for 24 hrs by annexin-V/FITC and propidium iodide based staining based flow cytometry (Rvb= 6.10 %); type: functional
hTERT-BJ [22] = experiment: Cytotoxicity against human TERT-Bj-5ta cells assessed as reduction in cell viability at measured after 24 hrs under CoCl2- induced hypoxic condition by MTT assay; type: cell-based
A-431 [23] = experiment: Induction of apoptosis in human A-431 cells assessed as early apoptotic cells at 15 uM incubated for 24 hrs by annexin-V/FITC and propidium iodide based staining based flow cytometry (Rvb= 6.10 %); type: functional
U-87 MG [24] = experiment: Antiproliferative activity against human U-87 MG cells assessed as cell survival rate at 300 uM measured after 24 hrs under CoCl2-induced hypoxic condition by MTT assay relative to control; type: functional, U-87MG ATCC; settings: read-out: Survival; procedure, shortened: as §1
A-431 [25] = experiment: Induction of apoptosis in human A-431 cells assessed as viable cells at 20 uM incubated for 24 hrs by annexin-V/FITC and propidium iodide based staining based flow cytometry (Rvb= 90.70 %); type: functional; settings: read-out: Activity
A-431 [26] = experiment: Induction of apoptosis in human A-431 cells assessed as viable cells at 5 uM incubated for 24 hrs by annexin-V/FITC and propidium iodide based staining based flow cytometry (Rvb= 90.70 %); type: functional; settings: read-out: Activity
A-431 [27] = experiment: Induction of apoptosis in human A-431 cells assessed as dead cells at 20 uM incubated for 24 hrs by annexin-V/FITC and propidium iodide based staining based flow cytometry (Rvb= 0.14 %); type: functional
A-431 [28] = experiment: Antiproliferative activity against human A-431 cells assessed as reduction in cell viability measured after 24 hrs by MTT assay; settings: A-431, 24 h
A-431 [29] = experiment: Induction of apoptosis in human A-431 cells assessed as late apoptotic cells at 25 uM incubated for 24 hrs by annexin-V/FITC and propidium iodide based staining based flow cytometry (Rvb= 3.06 %); type: functional
A-431 [30] = experiment: Induction of apoptosis in human A-431 cells assessed as viable cells at 25 uM incubated for 24 hrs by annexin-V/FITC and propidium iodide based staining based flow cytometry (Rvb= 90.70 %); type: functional; settings: read-out: Activity
A-431 [31] = experiment: Induction of apoptosis in human A-431 cells assessed as early apoptotic cells at 5 uM incubated for 24 hrs by annexin-V/FITC and propidium iodide based staining based flow cytometry (Rvb= 6.10 %); type: functional
A-431 [32] = experiment: Antiproliferative activity against human A-431 cells assessed as reduction in cell viability measured after 48 hrs by MTT assay; settings: A-431, 48 h
hTERT-BJ [33] = experiment: Cytotoxicity against human TERT-Bj-5ta cells assessed as reduction in cell viability at 300 uM measured after 24 hrs under CoCl2- induced hypoxic condition by MTT assay relative to control; type: cell-based
RT-4 = experiment: Antiproliferative activity against human RT-4 cells assessed as cell survival rate at 300 uM measured after 24 hrs under CoCl2-induced hypoxic condition by MTT assay relative to control; type: functional; settings: read-out: Survival; procedure, shortened: as §1

For NS(=O)(=O)c1cc2ccccc2oc1=O, the Ki (Carbonic anhydrase 9) was 0.0651 µM and the “growth inhibition (GI)” value (U-87 MG [1]) was “inactive”.

For COc1cccc2cc(S(N)(=O)=O)c(=O)oc12, the Ki (Carbonic anhydrase 9) was 0.0879 µM and the “growth inhibition (GI)” value (U-87 MG [1]) was “inactive”.

In the case of NS(=O)(=O)c1cc2c(ccc3ccccc32)oc1=O, the Ki (Carbonic anhydrase 9) is reported as 6.37 µM, the Activity (A-431 [2]) is reported as 0.24% and the Activity (A-431 [3]) is reported as 1.7%. The Activity (A-431 [4]) was 1.99%, the “growth inhibition (GI)” value (U-87 MG [1]) was “inactive” and the Activity (A-431 [5]) was 2.79%. For the same compound, the IC50 [6] was 84.5 µM, the viability at 100 µM (A-431 [7]) was 73% and the Activity (A-431 [8]) was 9.25%. The viability at 300 µM (A-431 [9]) was 23.4%, the Activity (A-431 [10]) was 0.41% and the IC50 [11] was 41.7 µM. The IC50 (A-431 [12]) was 70.1 µM, the IC50 [13] was greater than 350 µM and the Activity (A-431 [14]) was 2.65%. For the same compound, the Activity (A-431 [15]) was 18.56%, the Activity (A-431 [16]) was 0.48% and the Activity (A-431 [17]) was “Dose-Dependent Effect”. For the same compound, the Activity (A-431 [18]) was 0.34%, the viability at 10 µM (A-431 [19]) was 88.4% and the Ki (Carbonic anhydrase 2) was greater than 100 µM. For the same compound, the viability at 15 µM (A-431 [20]) was 85.5%, the Activity (A-431 [21]) was 15.93% and the Activity (hTERT-BJ [22]) was “Non-Toxic”. The Activity (A-431 [23]) was 12.52%, the viability at 300 µM (U-87 MG [24]) was 67.9% and the viability at 20 µM (A-431 [25]) was 81.2%. It also gave a viability at 5 µM (A-431 [26]) of 92.8%, an Activity (A-431 [27]) of 0.25% and an IC50 (A-431 [28]) of 9.73 µM. The Activity (A-431 [29]) was 2.31%, the viability at 25 µM (A-431 [30]) was 78.7% and the Activity (A-431 [31]) was 3.89%. For the same compound, the IC50 (A-431 [32]) was 25.9 µM.

For NS(=O)(=O)c1cc2cccc(O)c2oc1=O, the Ki (Carbonic anhydrase 9) was 0.0987 µM, the “growth inhibition (GI)” value (U-87 MG [1]) was “inactive” and the Activity (hTERT-BJ [33]) was 54.76%. For the same compound, the viability at 300 µM (RT-4) was 19.7% and the viability at 300 µM (U-87 MG [24]) was 67.7%.

In the case of NS(=O)(=O)c1cc2cc(O)ccc2oc1=O, the Ki (Carbonic anhydrase 9) is reported as 0.0664 µM, the “growth inhibition (GI)” value (U-87 MG [1]) is reported as “inactive” and the Activity (hTERT-BJ [33]) is reported as 65.75%.

With NS(=O)(=O)c1cc2cc(F)ccc2oc1=O the Ki (Carbonic anhydrase 9) was 0.0326 µM and the “growth inhibition (GI)” value (U-87 MG [1]) was “inactive”.

For CCOc1cccc2cc(S(N)(=O)=O)c(=O)oc12, the Ki (Carbonic anhydrase 9) was 0.0515 µM, the “growth inhibition (GI)” value (U-87 MG [1]) was “inactive” and the Activity (hTERT-BJ [33]) was 55.97%.

With Cc1cc(C)c2cc(S(N)(=O)=O)c(=O)oc2c1 the Ki (Carbonic anhydrase 9) was 0.825 µM and the “growth inhibition (GI)” value (U-87 MG [1]) was “inactive”.
